Experimental data from ChEMBL document CHEMBL4382258, “Design and Optimization of Sulfone Pyrrolidine Sulfonamide Antagonists of Transient Receptor Potential Vanilloid-4 with in Vivo Activity in a Pulmonary Edema Model” (J Med Chem, 2018).
In brackets after ≈: the same amount, converted by molar mass.

How the values were obtained:
[1] = biological target: T1, Transient receptor potential cation channel subfamily V member 4 (Homo sapiens, UniProt Q9HBA0); assay: Antagonist activity at human TRPV4 expressed in HEK cells assessed as inhibition of GSK634775-induced Ca2+ influx by FLIPR assay; format: cell-based
[2] = Clearance adjusted for unbound fraction in Sprague-Dawley rat at 1 mg/kg, iv administered as 30 mins infusion by LC/MS/MS analysis; format: ADME, organism-based; conditions: in vivo, 0.5 h
[3] = Oral bioavailability in Sprague-Dawley rat at 2 mg/kg by LC/MS/MS analysis; format: ADME, organism-based; conditions: in vivo
[4] = Volume of distribution at steady state in Sprague-Dawley rat at 1 mg/kg, iv or 2 mg/kg, po by LC/MS/MS analysis; format: ADME, organism-based; conditions: in vivo, read-out: Vdss
[5] = Clearance in Sprague-Dawley rat at 1 mg/kg, iv administered as 30 mins infusion by LC/MS/MS analysis; format: ADME, organism-based; conditions: in vivo
[6] = MRT in Sprague-Dawley rat at 1 mg/kg, iv or 2 mg/kg, po by LC/MS/MS analysis; format: ADME, organism-based; conditions: in vivo
[7] = Metabolic stability in rat liver microsomes assessed as parent compound remaining after 30 mins; format: ADME, Microsome; conditions: read-out: Stability
Method in brief: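 Rat liver microsomes incubated 30 min with glutathione for trapping; parent remaining measured.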

[8] = biological target: T1, Transient receptor potential cation channel subfamily V member 4; assay: Antagonist activity at human TRPV4 expressed in BHK/AC9 cells assessed as inhibition of GSK634775-induced […] pre-incubated for 10 mins followed by agonist addition by Fluo-4-AM dye-based FLIPR assay; format: cell-based
[9] = biological target: T1, Transient receptor potential cation channel subfamily V member 4; assay: Antagonist activity at human TRPV4 expressed in HEK cells assessed as inhibition of GSK634775-induced […] pre-incubated for 10 mins followed by agonist addition by Fluo-4-AM dye-based FLIPR assay; format: cell-based
Method in brief: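 TRPV4 from human recombinant channels in HEK cells; block of calcium mobilization evoked by agonist GSK634775, read on a fluorescent imaging plate reader; reported potency is an average of repeat determinations.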

HepG2 [10] = assay: Induction of phospholipidosis in human HepG2 cells after 72 hrs by fluorescence assay relative to control; format: cell-based; conditions: hepg2, 72 h
HepG2 [11] = assay: Induction of phospholipidosis in human HepG2 cells after 72 hrs by fluorescence assay; format: cell-based; conditions: hepg2, 72 h
[12] = Plasma concentration in Sprague-Dawley rat heart failure-induced pulmonary edema model at 0.09 mg/kg, iv bolus loading dose followed by 0.07 ug/kg/min, iv continuous infusion dose for 60 mins; format: ADME, organism-based
[13] = Lipophilicity, chromatographic hydrophobicity index of the compound in immobilized artificial membrane
[14] = Plasma concentration in Sprague-Dawley rat heart failure-induced pulmonary edema model at 0.78 mg/kg, iv bolus loading dose followed by 0.6 ug/kg/min, iv continuous infusion dose for 60 mins; format: ADME, organism-based
[15] = Kinetic aqueous solubility of the compound by chemiluminescence nitrogen detection analysis; conditions: buffer
[16] = biological target: Voltage-gated inwardly rectifying potassium channel KCNH2 (Homo sapiens, UniProt Q12809); assay: Inhibition of human ERG expressed in CHO cells by Qpatch assay
[17] = Plasma concentration in Sprague-Dawley rat heart failure-induced pulmonary edema model at 0.26 mg/kg, iv bolus loading dose followed by 0.2 ug/kg/min, iv continuous infusion dose for 60 mins; format: ADME, organism-based
[18] = biological target: Transient receptor potential cation channel subfamily V member 4 (Rattus norvegicus, UniProt Q9ERZ8); assay: Antagonist activity at rat TRPV4 expressed in BHK/AC9 cells assessed as inhibition of GSK634775-induced […] pre-incubated for 10 mins followed by agonist addition by Fluo-4-AM dye-based FLIPR assay; format: cell-based
[19] = pH 10.5 – pH 7.4
Cytochrome P450 3A4 [20] = biological target: T2, Cytochrome P450 3A4 (Homo sapiens, UniProt P08684); assay: Reversible inhibition of CYP3A4 (unknown origin) in presence of NADPH by vivid red substrate-based assay
Rattus norvegicus [21] = assay: (§1) Reversal of heart failure-induced pulmonary edema in Sprague-Dawley rat assessed as inhibition of GSK1016790A-induced increase in lung wet weight to body weight ratio at 0.26 mg/kg, iv bolus loading dose followed by 0.2 ug/kg/min, iv continuous infusion dose for 60 mins prior to agonist administration relative to control; format: functional
Method in brief: (§2)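 Rats given vehicle or antagonist by i.v. infusion, then agonist GSK1016790A i.v. at 10 µg/kg/min for 10 min (100 µg/kg total). Edema scored as wet lung weight/body weight ratio against naïve animals; inhibition computed from the agonist response; mean ± SEM.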

Cytochrome P450 3A4 [22] = biological target: T2, Cytochrome P450 3A4; conditions: 100 µM
[23] = Fraction unbound in Sprague-Dawley rat heart failure-induced pulmonary edema model at 0.09 to 0.78 mg/kg, iv bolus loading dose followed by 0.07 to 0.6 ug/kg/min, iv continuous infusion dose for 60 mins; format: ADME, organism-based; conditions: in vivo
Rattus norvegicus [24] = assay: as §1, with “0.09 to 0.78” for “0.26”, “0.07 to 0.6” for “0.2”, “administration” for “administration relative to control”; format: functional, organism-based; method in brief: as §2
[25] = Permeability of the compound by PAMPA; format: ADME; conditions: read-out: permeability
[26] = biological target: T1, Transient receptor potential cation channel subfamily V member 4; assay: Antagonist activity at TRPV4 (unknown origin)

T2 sequence (P08684 whole entry, the tested form may be a part): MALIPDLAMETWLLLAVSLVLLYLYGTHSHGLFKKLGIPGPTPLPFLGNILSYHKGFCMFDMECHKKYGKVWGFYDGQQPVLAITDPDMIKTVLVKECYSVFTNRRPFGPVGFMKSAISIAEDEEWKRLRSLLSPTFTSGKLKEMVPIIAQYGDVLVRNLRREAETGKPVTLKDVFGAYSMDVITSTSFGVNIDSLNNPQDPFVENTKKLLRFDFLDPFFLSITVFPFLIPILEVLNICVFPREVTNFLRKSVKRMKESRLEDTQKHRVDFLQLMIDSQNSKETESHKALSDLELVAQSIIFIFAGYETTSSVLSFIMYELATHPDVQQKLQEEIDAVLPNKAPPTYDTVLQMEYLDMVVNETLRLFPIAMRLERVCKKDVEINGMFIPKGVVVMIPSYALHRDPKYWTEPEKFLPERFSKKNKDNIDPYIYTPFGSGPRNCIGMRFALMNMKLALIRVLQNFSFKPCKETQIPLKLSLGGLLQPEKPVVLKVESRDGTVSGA
T1 sequence (Q9HBA0 whole entry, the tested form may be a part): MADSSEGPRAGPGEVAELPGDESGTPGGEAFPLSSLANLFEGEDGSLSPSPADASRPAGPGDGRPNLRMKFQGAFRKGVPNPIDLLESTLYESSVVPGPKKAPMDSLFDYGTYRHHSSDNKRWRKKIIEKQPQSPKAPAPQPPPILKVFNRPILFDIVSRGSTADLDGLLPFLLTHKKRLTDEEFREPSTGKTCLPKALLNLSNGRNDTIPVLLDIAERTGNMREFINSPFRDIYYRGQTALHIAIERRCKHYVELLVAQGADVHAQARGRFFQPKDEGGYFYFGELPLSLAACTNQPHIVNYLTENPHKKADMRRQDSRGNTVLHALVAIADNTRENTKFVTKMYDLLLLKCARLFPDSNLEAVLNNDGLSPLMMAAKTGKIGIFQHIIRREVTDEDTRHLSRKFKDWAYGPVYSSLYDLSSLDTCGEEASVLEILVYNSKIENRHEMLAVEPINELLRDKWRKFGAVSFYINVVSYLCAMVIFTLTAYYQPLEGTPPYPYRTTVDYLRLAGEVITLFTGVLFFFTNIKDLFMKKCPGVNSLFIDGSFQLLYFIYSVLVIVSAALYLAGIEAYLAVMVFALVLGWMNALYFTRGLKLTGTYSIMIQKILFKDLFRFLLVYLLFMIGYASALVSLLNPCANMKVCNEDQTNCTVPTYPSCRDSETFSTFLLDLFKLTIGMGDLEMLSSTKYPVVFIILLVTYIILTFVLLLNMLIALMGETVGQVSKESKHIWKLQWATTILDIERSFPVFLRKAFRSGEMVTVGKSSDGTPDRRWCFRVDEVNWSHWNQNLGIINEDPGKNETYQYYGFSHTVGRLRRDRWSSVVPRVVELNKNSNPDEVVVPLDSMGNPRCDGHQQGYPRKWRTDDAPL
Voltage-gated inwardly rectifying potassium channel KCNH2, sequence (Q12809 whole entry, the tested form may be a part): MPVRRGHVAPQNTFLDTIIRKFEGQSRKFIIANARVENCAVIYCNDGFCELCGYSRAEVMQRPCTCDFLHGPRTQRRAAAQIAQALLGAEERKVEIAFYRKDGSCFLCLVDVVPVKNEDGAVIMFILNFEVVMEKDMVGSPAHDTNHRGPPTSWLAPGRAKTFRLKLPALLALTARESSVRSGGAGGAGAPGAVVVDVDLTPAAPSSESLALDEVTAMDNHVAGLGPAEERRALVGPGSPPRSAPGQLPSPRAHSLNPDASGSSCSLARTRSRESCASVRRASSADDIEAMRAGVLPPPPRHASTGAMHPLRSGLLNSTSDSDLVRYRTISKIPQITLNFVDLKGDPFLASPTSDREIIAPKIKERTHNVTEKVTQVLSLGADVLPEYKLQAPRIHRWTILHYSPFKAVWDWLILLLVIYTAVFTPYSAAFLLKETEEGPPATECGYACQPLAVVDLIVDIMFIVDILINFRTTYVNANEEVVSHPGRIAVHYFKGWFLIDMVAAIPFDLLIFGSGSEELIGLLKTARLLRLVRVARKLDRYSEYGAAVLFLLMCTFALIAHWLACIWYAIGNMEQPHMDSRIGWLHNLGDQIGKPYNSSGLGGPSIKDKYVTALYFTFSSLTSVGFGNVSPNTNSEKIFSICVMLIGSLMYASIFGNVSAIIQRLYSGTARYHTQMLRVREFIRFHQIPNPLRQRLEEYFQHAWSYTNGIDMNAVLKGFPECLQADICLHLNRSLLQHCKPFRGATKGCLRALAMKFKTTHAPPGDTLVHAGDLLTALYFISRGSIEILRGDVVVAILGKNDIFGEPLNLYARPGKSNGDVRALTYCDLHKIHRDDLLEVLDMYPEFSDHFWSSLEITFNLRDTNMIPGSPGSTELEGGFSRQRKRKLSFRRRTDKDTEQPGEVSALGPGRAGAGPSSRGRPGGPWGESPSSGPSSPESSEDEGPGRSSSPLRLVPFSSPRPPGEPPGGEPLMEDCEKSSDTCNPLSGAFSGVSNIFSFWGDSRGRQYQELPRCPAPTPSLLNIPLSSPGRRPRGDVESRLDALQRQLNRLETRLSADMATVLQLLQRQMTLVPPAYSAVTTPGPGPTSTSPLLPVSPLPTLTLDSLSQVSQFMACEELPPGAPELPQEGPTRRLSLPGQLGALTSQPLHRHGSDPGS
Transient receptor potential cation channel subfamily V member 4 (Rattus norvegicus, UniProt Q9ERZ8), sequence (Q9ERZ8 whole entry): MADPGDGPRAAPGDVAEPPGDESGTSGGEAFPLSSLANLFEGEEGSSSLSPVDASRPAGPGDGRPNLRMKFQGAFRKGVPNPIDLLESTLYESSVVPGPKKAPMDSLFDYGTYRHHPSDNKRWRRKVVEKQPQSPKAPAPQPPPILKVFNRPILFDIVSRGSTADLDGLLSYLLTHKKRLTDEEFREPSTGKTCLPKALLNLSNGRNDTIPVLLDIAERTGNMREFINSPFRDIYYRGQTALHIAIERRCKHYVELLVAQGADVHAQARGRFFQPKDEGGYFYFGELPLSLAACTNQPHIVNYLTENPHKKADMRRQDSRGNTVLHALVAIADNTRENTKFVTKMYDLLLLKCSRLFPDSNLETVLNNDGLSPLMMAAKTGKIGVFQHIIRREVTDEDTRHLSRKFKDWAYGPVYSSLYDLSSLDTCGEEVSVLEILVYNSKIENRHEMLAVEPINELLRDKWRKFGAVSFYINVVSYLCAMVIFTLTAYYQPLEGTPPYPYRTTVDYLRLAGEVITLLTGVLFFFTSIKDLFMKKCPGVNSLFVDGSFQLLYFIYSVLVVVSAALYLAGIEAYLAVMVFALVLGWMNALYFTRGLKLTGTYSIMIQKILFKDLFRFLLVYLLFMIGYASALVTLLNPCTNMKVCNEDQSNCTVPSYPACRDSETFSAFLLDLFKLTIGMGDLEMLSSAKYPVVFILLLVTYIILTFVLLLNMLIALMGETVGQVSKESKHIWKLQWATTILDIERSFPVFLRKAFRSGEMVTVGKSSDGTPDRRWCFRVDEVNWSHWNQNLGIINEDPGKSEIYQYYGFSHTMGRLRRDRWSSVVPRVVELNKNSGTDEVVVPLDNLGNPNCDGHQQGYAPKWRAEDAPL

| CL free [2] | bioavailability [3] | Vd [4] | clearance [5] | MRT [6] | IC50 [8] | IC50 [9] | Compound | also measured |
| --- | --- | --- | --- | --- | --- | --- | --- | --- |
| 0.66 L/h/kg | 62% | 2 L/kg | 1.38 L/h/kg | 1.4 h |  |  | N#Cc1ccc(S(=O)(=O)N2C[C@H](S(=O)(=O)c3ccc(Cl)cn3)[C@](O)(CO)C2)c(Cl)c1 |  |
| 0.84 L/h/kg | 51% | 1.2 L/kg | 1.5 L/h/kg | 0.8 h | 0.002 µM |  | N#Cc1ccc(S(=O)(=O)[C@H]2CN(S(=O)(=O)c3ccc(Cl)cc3Cl)C[C@@]2(O)CO)cc1F | remaining at 0.5 h [7]: 46% |
|  |  |  |  |  |  | 0.159 µM | N#Cc1ccc(S(=O)(=O)[C@@H]2CN(S(=O)(=O)c3ccc(Cl)cc3Cl)C[C@]2(O)CO)cc1 |  |
| 0.288 L/h/kg | 38% | 3.2 L/kg | 3.12 L/h/kg | 1 h | 0.02 µM |  | N#Cc1ccc(S(=O)(=O)N2C[C@H](S(=N)(=O)c3ccc(Cl)cc3)[C@](O)(CO)C2)c(Cl)c1 (some centres undefined) |  |
|  |  |  |  |  |  | 1.59 µM | N#Cc1ccc(S(=O)(=O)[C@@H]2CN(S(=O)(=O)c3ccc(Cl)cc3Cl)C[C@@]2(O)CO)cc1 |  |
| 0.54 L/h/kg | 100% | 2.3 L/kg | 1.5 L/h/kg | 1.7 h |  | 0.0079 µM | N#Cc1ccc(S(=O)(=O)[C@H]2CN(S(=O)(=O)c3ccc(Cl)cc3Cl)C[C@@]2(O)CO)cc1 | remaining at 0.5 h [7]: 89%; Papp [25]: 450 nm/s |
|  |  |  |  |  |  | 0.05 µM | N#Cc1ccc(S(=O)(=O)[C@H]2CN(S(=O)(=O)c3ccc(Cl)cc3Cl)C[C@]2(O)CO)cc1 |  |
| 0.42 L/h/kg | 25% | 2.6 L/kg | 4.92 L/h/kg | 0.5 h | 0.002 µM |  | N#Cc1ccc(S(=O)(=O)[C@H]2CN(S(=O)(=O)c3ccc(Cl)cc3C#N)C[C@@]2(O)CO)cc1 | solubility kinetic [15]: 380 µM (≈ 183 µg/mL) |

Continued, compound first:

| Compound | CL free [2] | bioavailability [3] | Vd [4] | clearance [5] | MRT [6] | IC50 [8] | IC50 [9] | also measured |
| --- | --- | --- | --- | --- | --- | --- | --- | --- |
| O=C(NC1(c2ccccc2)CC1)c1c(CN2CCC(N3CCCCC3)CC2)c(-c2cccc(C(F)(F)F)c2)nc2cc(Br)ccc12 |  |  |  |  |  |  |  | IC50 [1]: 0.05 µM |
| N#Cc1ccc(S(=O)(=O)N2C[C@H](S(=O)(=O)c3ccc(Cl)cc3)[C@](O)(CO)C2)c(C(F)(F)F)n1 | 3.96 L/h/kg | 8% | 3.6 L/kg | 18.6 L/h/kg | 0.2 h | 0.02 µM |  |  |
| N#Cc1ccc(S(=O)(=O)N2C[C@H](S(=O)(=O)c3ccc(Cl)cc3)[C@](O)(CO)C2)cn1 | 0.072 L/h/kg | 62% | 4.1 L/kg | 1.32 L/h/kg | 3 h | 0.631 µM |  |  |
| N#Cc1ccc(S(=O)(=O)N2C[C@H](S(=O)(=O)c3ccc(Cl)cc3)[C@](O)(CN)C2)c(Cl)c1 | 0.162 L/h/kg | 22% | 4 L/kg | 0.72 L/h/kg | 5.7 h |  |  | Activity (HepG2 [10]): 425%; pMED (HepG2 [11]): 4.7 |
| N#Cc1ccc(S(=O)(=O)N2C[C@H](S(=O)(=O)c3ccc(Cl)cn3)[C@@](O)(CN)C2)c(Cl)c1 | 0.102 L/h/kg | 56% | 0.2 L/kg | 0.102 L/h/kg | 2.2 h | 0.0005 µM |  | concentration at 1 h [12]: 0.4 µM; CHI [13]: 36; concentration at 1 h [14]: 4.5 µM; solubility kinetic [15]: 500 µM (≈ 246 µg/mL); IC50 [16]: 8 µM; concentration at 1 h [17]: 2.1 µM; IC50 [18]: 0.001 µM; ΔCHI [19]: 3.7; IC50 (Cytochrome P450 3A4 [20]): 4 µM; inhibition (INH) (Rattus norvegicus [21]): 88%; TDI (Cytochrome P450 3A4 [22]): Not Active; fraction unbound at 1 h [23]: 0.014; pMED (HepG2 [11]): < 4; fIC50 (Rattus norvegicus [24]): 8.5 nM; IC50 (Rattus norvegicus [24]; Rattus norvegicus, Sprague-Dawley): 0.611 µM |
| N#Cc1ccc(O[C@H]2CN(S(=O)(=O)c3ccc(Cl)cc3Cl)C[C@@H]2O)cc1 |  |  |  |  |  |  | 0.032 µM |  |
| N#Cc1ccc(S(=O)(=O)[C@H]2CN(S(=O)(=O)c3ccc(Cl)cc3Cl)C[C@@H]2O)cc1 | 1.8 L/h/kg | 100% | 1.1 L/kg | 0.54 L/h/kg | 2 h |  | 0.025 µM | Papp [25]: 780 nm/s |
| N#Cc1ccc(S(=N)(=O)N2C[C@H](S(=O)(=O)c3ccc(Cl)cc3)[C@](O)(CO)C2)c(Cl)c1 (some centres undefined) | 0.534 L/h/kg | 80% | 2.7 L/kg | 2.88 L/h/kg | 0.9 h | 0.04 µM |  |  |
| CC(C)(C)c1cc(N2C[C@@]3(CCC[C@](C)(Cn4cnc5ccc(C#N)cc54)C3)OC2=O)no1 |  |  |  |  |  |  |  | IC50 [26]: 0.0075 µM |
| N#Cc1ccc(O[C@H]2CN(S(=O)(=O)c3ccc(Cl)cc3Cl)C[C@@]2(O)CO)cc1 | 0.9 L/h/kg | 46% | 2.4 L/kg | 4.44 L/h/kg | 0.6 h |  |  | Papp [25]: 370 nm/s |
| N#Cc1ccc(S(=O)(=O)[C@H]2CN(S(=O)(=O)c3ccc(C#N)cc3Cl)C[C@@]2(O)CO)cc1 | 0.24 L/h/kg | 15% | 2.2 L/kg | 2.1 L/h/kg | 1 h | 0.0032 µM |  | solubility kinetic [15]: 400 µM (≈ 193 µg/mL); Papp [25]: 350 nm/s |
| N#Cc1ccc(S(=O)(=O)N2C[C@H](S(=O)(=O)c3ccc(Cl)cn3)[C@](O)(CN)C2)c(Cl)c1 | 0.228 L/h/kg | 64% | 1.3 L/kg | 0.72 L/h/kg | 1.9 h | 0.0005 µM |  | CHI [13]: 42; solubility kinetic [15]: 500 µM (≈ 246 µg/mL); IC50 [16]: 8 µM; ΔCHI [19]: -2.2; IC50 (Cytochrome P450 3A4 [20]): 0.3 µM; TDI (Cytochrome P450 3A4 [22]): Not Active; pMED (HepG2 [11]): < 4 |
